An excerpt weighted towards active compounds, which were near 3.1% of everything screened.
OX1R antag-1 – human HCRTR1 antagonism. O43613. CHO/OX1R cells, Fluo-8 calcium fluorescence, orexin A. inhibition, % at 5 µM. 0.43% of 330,000 active;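 active means inhibition above its plate's threshold, mean inhibition of all tested compounds on the plate plus 3 SD, cut at about 37% in these data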
Target sequence (O43613 whole entry, looked up): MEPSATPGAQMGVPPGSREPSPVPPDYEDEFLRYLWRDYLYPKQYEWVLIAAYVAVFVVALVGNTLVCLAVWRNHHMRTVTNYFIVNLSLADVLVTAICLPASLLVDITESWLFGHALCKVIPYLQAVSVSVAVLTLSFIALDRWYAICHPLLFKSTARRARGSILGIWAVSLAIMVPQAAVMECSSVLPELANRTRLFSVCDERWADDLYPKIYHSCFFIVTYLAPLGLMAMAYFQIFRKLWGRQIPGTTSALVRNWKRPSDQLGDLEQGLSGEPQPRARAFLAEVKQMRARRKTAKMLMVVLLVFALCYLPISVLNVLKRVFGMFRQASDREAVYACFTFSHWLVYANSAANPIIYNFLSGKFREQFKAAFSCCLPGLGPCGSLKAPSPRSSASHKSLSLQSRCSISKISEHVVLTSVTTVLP
CHO parental Ca – counter-screen for OX1R antagonists: effect in parental CHO cells; AID 463079; parental CHO-K1, ATP-induced calcium, Fluo-8 fluorescence; inhibition, % at 5.6 µM; 0.63% of 330,000 active;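 active means inhibition above that plate's mean sample inhibition plus 3 SD, cut at about 26% in these data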
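test system = CHO parental line | reagent = ATP stimulus | measured by = intracellular calcium via Fluo-8 no-wash fluorescent dye | control set = ATP and no-ATP DMSO wells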
GPR7 antagonist – blocks human GPR7 receptor signaling; AID 1861; GPR7-expressing cells, fluorescence antagonist assay; 1.1% of 290,000 active; inhibition, % at 4.4 µM; P48145; in the data active means inhibition above about 16%, passing the limit was not always enough;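 further: cells stimulated with the agonist NPW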
OX1R antag-2 – antagonists of human orexin 1 receptor (OX1R); O43613; OX1R-expressing cells, FRET antagonist read-out; inhibition, % at 6.6 µM; 1.8% of 330,000 active; AID 485270; in the data active means inhibition mostly above about 38%, no sharp cut-off; inactive means mostly below about 40%
GalR3 antagonist – antagonists of human GalR3; HEK293 GalR3-CNG cAMP membrane potential fluorescence; galR3 body fused to GalR1 C-terminus; inhibition, % at 3 µM; 0.44% of 360,000 active; AID 651719; O60755;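 active means inhibition above the screen-wide average plus 3 SD, cut at about 13% in these data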;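 further: forskolin and galanin both at EC90 stimulate the cells; cAMP rise reported by CNG channel membrane potential dye signal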
Of the large screens only hits and unclear results are named; the others gave an inactive call.

Cc1cccn2c(=O)c3cc(C(=O)NC4CCCC4)sc3nc12	OX1R antag-2 55
COc1ccc2c(C)cc(SCC(=O)NC3CCCC3)nc2c1	none (no result: GPR7 antagonist)
Fc1cccc(C2CCCCN2Cc2nc(C3CC3)no2)c1 (stereo not given)	none
CC1=NNC(=O)C1CCC(=O)N/N=C/C(Br)=C/c1ccccc1 (stereo not given)	none
Nc1nnc(Sc2ncccc2[N+](=O)[O-])s1	OX1R antag-2 38.6
CC(=O)c1cccc(NC(=O)CCNS(=O)(=O)c2cccc3nsnc23)c1	OX1R antag-2 58
Cc1ccc(Oc2ncccc2N)c2c1CCC2	GPR7 antagonist 19
COC(=O)C1=C(C)NC(C)=C(C(=O)OC)C1c1ccc(OC(=O)c2oc3ccccc3c2C)c(OC)c1	none
CC(OC(=O)c1ccc(Cl)c(S(=O)(=O)N2CCOCC2)c1)C(=O)Nc1ccc(S(N)(=O)=O)cc1 (stereo not given)	none (no result: GPR7 antagonist)
CCOC(=O)CN1C(=O)S/C(=C/C=C/c2ccc(N(C)C)cc2)C1=O	OX1R antag-1 54.6, CHO parental Ca 32.1
Cc1ccc(CNC(=O)c2nnc(Cc3ccc(Cl)cc3)o2)cc1	CHO parental Ca 43.5
CCOC(=O)c1cnc(-n2nc(C)cc2C)nc1Nc1ccc(OC)cc1	none
CSc1cccc(NC(=O)/C=C/c2ccccc2)c1	none
O=C1N=C(N2CCCC2)S/C1=C\C=C\c1ccccc1	none
CCCn1cc(S(=O)(=O)c2ccc(C)cc2)c(=O)c2cc(OC)c(OC)cc21	none
COc1ccccc1CNC(=O)c1c(N)n(CCCN2CCOCC2)c2nc3ccccc3nc12	none (no result: OX1R antag-1, CHO parental Ca, OX1R antag-2)
O=c1c2cc(Br)ccc2nc(-c2ccccc2)n1O	none
CCOC(=O)N1CCN(CC(=O)Nc2ccc(F)c(F)c2F)CC1	none
O=C(NCCS(=O)(=O)N1CCN(c2cccc(Cl)c2)CC1)C1CC1	none (no result: GPR7 antagonist)
COc1ccc(/C(O)=C2/C(=O)C(=O)N(CCN3CCOCC3)C2c2ccccn2)cc1 (stereo not given)	OX1R antag-2 68.3
COc1ccc(S(=O)(=O)N2CCCC(C(=O)NC3CCCC3)C2)cc1OC (stereo not given)	none
O=C(NCc1ccccn1)Nc1cc(Cl)cc(Cl)c1	CHO parental Ca 29
Cc1[nH]n(-c2ccccc2)c(=O)c1/C=N/N1C(=O)c2cccc3cccc(c23)C1=O	OX1R antag-2 74
O=C1C(NS(=O)(=O)c2ccc(Br)cc2)=C(N2CCCCC2)C(=O)c2ccccc21	OX1R antag-2 53
Cc1ccc(S(=O)(=O)N(C)C[C@@H]2Oc3ccc(NC(=O)CCC(F)(F)F)cc3CC(=O)N([C@@H](C)CO)C[C@@H]2C)cc1	none (no result: GPR7 antagonist)
COc1ccccc1CNC(=O)CCNS(=O)(=O)c1cccc2nonc12	none
C[C@@H]1C=CCCO[C@]12C(=O)N(Cc1ccc(Br)cc1)c1cccc(Br)c12	none (no result: OX1R antag-1, CHO parental Ca, GPR7 antagonist, OX1R antag-2)
N#CCCNc1c(Cl)cc(Cl)cc1C(=O)O	none
COc1ccc(-c2cc(-c3nc4ccccn4c3NCc3ccccc3)ccc2OC)cc1	OX1R antag-1 96, CHO parental Ca 100, OX1R antag-2 89 (no result: GPR7 antagonist)
CSc1ccccc1NC(=O)C(=O)c1c[nH]c2ccccc12	OX1R antag-2 48.0
O=S(=O)(Nc1cccnc1)c1ccc(C2CCCCC2)cc1	OX1R antag-1 42, CHO parental Ca 35
Cc1ccc(S(=O)(=O)N2CCN(C(=O)CN3C(=O)NC4(CCCC4)C3=O)CC2)c(C)c1	none (no result: GPR7 antagonist)
Cc1cc2nc(N=C(N)N)nc(C)c2cc1C	GPR7 antagonist 19 (no result: OX1R antag-1, CHO parental Ca, OX1R antag-2)
Cc1ccc(-n2c(-c3ccccc3)c[n+]3c2CCC3)cc1	none
Cc1ccc(S(=O)(=O)NCCOCCNS(=O)(=O)c2ccc(C)cc2)cc1	none
COc1ccc(OC)c2c1C(=O)C(Cl)=C(Cl)C2=O	OX1R antag-1 69, CHO parental Ca 75, OX1R antag-2 104
O=C(NCc1ccco1)c1nnc(Cc2ccc(Cl)cc2)o1	none
Cc1csc2nc(O)c(C(=O)NCCC3=CCCCC3)c(=O)n12	none (no result: GPR7 antagonist)
O=C(Nc1ncc([N+](=O)[O-])s1)C1CC(=O)N(c2ccc(F)cc2)C1 (stereo not given)	none
O=S(=O)(Nc1cccnc1)c1ccc2c(c1)OCCO2	GPR7 antagonist 20
COCCNC(=O)COC(=O)/C=C/c1cnc2ccccc2n1	OX1R antag-2 48
CC1CCN(C(C(=O)Nc2ccc(C(C)C)cc2)c2ccc3c(c2)OCO3)CC1 (stereo not given)	CHO parental Ca 31.1
C#CCOCCOCCOCCNc1nc(N2CCN(C(=O)[C@H](CCCCN)n3cc([C@@H](N)CO)nn3)CC2)nc(N2CCN(C(=O)[C@H](CCCCN)n3cc([C@@H](N)CC(C)C)nn3)CC2)n1	none (no result: GPR7 antagonist)
